Experimental findings from ChEMBL document CHEMBL1153612, “Synthesis and antitumor activity of novel dithiocarbamate substituted chromones” (Eur J Med Chem, 2009) are described below.

By IC50 is commonly meant the concentration that gives 50% inhibition.

Assay [1] can be described thus: Antiproliferative activity against human MDA-MB-435S cells after 72 hrs by MTT assay. It counts as functional, cell-based. In short, it runs like this:
(§1)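 Cells seeded at 8000 per well in 96-well plates, exposed to compound for 72 h. MTT added at 0.5 mg/mL final and incubated 4 h. Formazan dissolved in DMSO, absorbance read at 570 nm. IC50 is the concentration giving 50% reduction in cell growth, reported as the mean of three repeated experiments.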

Assay [2] is described as follows: Cell cycle arrest in human MDA-MB-435S cells assessed as accumulation at S phase at 0.13 uM after 48 hrs by flow cytometry. It is filed as functional, cell-based. In short, it runs like this:
(§2)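 Cells grown to about 70% confluence in 6-well plates, then treated with compound at three concentrations for 48 h. Cell-cycle phase distribution measured by flow cytometry (FACS).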
In general terms: In flow cytometry, cells or beads pass a laser one at a time.

Assay [3] is described as follows: Cell cycle arrest in human MDA-MB-435S cells assessed as accumulation at G2/M phase at 0.14 uM after 48 hrs by flow cytometry. It is filed as functional, cell-based. In short, it runs like this:
as §2

Assay [4] concerns HeLa. As to the kind of experiment: Antiproliferative activity against human HeLa cells after 72 hrs by MTT assay. It is filed as functional, cell-based. In short, it runs like this: as §1
(In general: Tetrazolium assays rely on reduction of a dye to a coloured formazan, in cell work by metabolically active cells.)

In assay [5] the test system is SW480. Briefly: Antiproliferative activity against human SW480 cells after 72 hrs by MTT assay. It counts as functional, cell-based. The settings on record: SW480, 72 h. Summed up:
as §1

Assay [6] can be described thus: Cell cycle arrest in human MDA-MB-435S cells assessed as accumulation at G0/G1 phase at 0.14 uM after 48 hrs by flow cytometry. It counts as functional, cell-based. In short, it runs like this:
as §2

Assay [7] is described as follows: Cell cycle arrest in human MDA-MB-435S cells assessed as accumulation at S phase at 0.12 uM after 48 hrs by flow cytometry. It counts as functional, cell-based. Summed up: as §2
Assay [8] in a line: Cell cycle arrest in human MDA-MB-435S cells assessed as accumulation at G2/M phase at 0.12 uM after 48 hrs by flow cytometry. It counts as functional, cell-based. Summed up:
as §2

Assay [9] in a line: Antiproliferative activity against human LM7 cells after 72 hrs by MTT assay. It is filed as functional, cell-based. The note with it: LM7, 72 h. Summed up:
as §1

Assay [10] is described as follows: Cell cycle arrest in human MDA-MB-435S cells assessed as accumulation at G2/M phase at 0.13 uM after 48 hrs by flow cytometry. It counts as functional, cell-based. In short, it runs like this:
as §2

Assay [11] concerns HEp-2. Briefly: Antiproliferative activity against human Hep2 cells after 72 hrs by MTT assay. It is filed as functional, cell-based. The settings on record: HEp-2, 72 h. In short, it runs like this:
as §1

Assay [12] is described as follows: Cell cycle arrest in human MDA-MB-435S cells assessed as accumulation at G0/G1 phase at 0.12 uM after 48 hrs by flow cytometry. It is filed as functional, cell-based. In short, it runs like this: as §2
A short description of assay [13]: Cell cycle arrest in human MDA-MB-435S cells assessed as accumulation at S phase at 0.14 uM after 48 hrs by flow cytometry. It counts as functional, cell-based. In short, it runs like this:
as §2

Assay [14] in a line: Cell cycle arrest in human MDA-MB-435S cells assessed as accumulation at G0/G1 phase at 0.13 uM after 48 hrs by flow cytometry. It is filed as functional, cell-based. Summed up: as §2
Assay [15] concerns MCF7. Briefly: Antiproliferative activity against human MCF7 cells after 72 hrs by MTT assay. It is filed as functional, cell-based. The settings on record: MCF7, 72 h. Summed up:
as §1

Assay [16] concerns SW480. Briefly: Cell cycle arrest in human SW480 cells assessed as accumulation at G2/M phase at 0.5 uM after 48 hrs by flow cytometry. It counts as functional. In short, it runs like this:
as §2

For assay [17], the system named is SW480. Briefly: Cell cycle arrest in human SW480 cells assessed as accumulation at S phase at 0.5 uM after 48 hrs by flow cytometry. It counts as functional. In short, it runs like this:
as §2

Assay [18] relates to SW480. Briefly: Cell cycle arrest in human SW480 cells assessed as accumulation at G0/G1 phase at 1 uM after 48 hrs by flow cytometry. It counts as functional. Summed up: as §2
Assay [19] deals with SW480. As to the kind of experiment: Cell cycle arrest in human SW480 cells assessed as accumulation at S phase at 1 uM after 48 hrs by flow cytometry. It counts as functional. Summed up:
as §2

The test system of assay [20] is SW480. Briefly: Cell cycle arrest in human SW480 cells assessed as accumulation at G2/M phase at 1 uM after 48 hrs by flow cytometry. It is filed as functional. In short, it runs like this:
as §2

For assay [21], the system named is SW480. Briefly: Cell cycle arrest in human SW480 cells assessed as accumulation at G0/G1 phase at 0.5 uM after 48 hrs by flow cytometry. It counts as functional. Summed up: as §2
The test system of assay [22] is SW480. As to the kind of experiment: Cell cycle arrest in human SW480 cells assessed as accumulation at S phase at 0.7 uM after 48 hrs by flow cytometry. It counts as functional. In short, it runs like this: as §2
The subject of assay [23] is SW480. Briefly: Cell cycle arrest in human SW480 cells assessed as accumulation at G0/G1 phase at 0.7 uM after 48 hrs by flow cytometry. It is filed as functional. Summed up: as §2
The subject of assay [24] is SW480. Briefly: Cell cycle arrest in human SW480 cells assessed as accumulation at G2/M phase at 0.7 uM after 48 hrs by flow cytometry. It counts as functional. Summed up:
as §2

For `O=c1c(CSC(=S)N2CCCCC2)coc2ccc(Cl)cc12`, the IC50 in assay [1] was 0.24 µM; in [4], 0.44 µM; in assay [5] it was 0.79 µM; in assay [9], 0.85 µM; in assay [11], 0.28 µM; in [15], 0.38 µM. Moreover, the Activity in [2] was determined as 20.7%; in assay [3], 24.9%; in assay [6], 41.6%; in [7], 25.3%; in assay [8] it was 13.9%; in [10], 20.6%. Further, the Activity in assay [12] was 60.8%; in [13] it was 33.6%; in [14] it was 58.7%.
As for `O=c1c(Cl)c(CSC(=S)N2CCCCC2)oc2ccccc12`, the IC50 in assay [1] stood at 0.77 µM; in [4], 9.8 µM; in assay [5] it was 0.69 µM; in assay [9], 3.3 µM; in assay [11], 0.94 µM; in assay [15] it was 1 µM. The Activity is 27.77% in assay [16]; 37.84% in assay [17]; 26.51% in assay [18]; 34.22% in assay [19]; 39.27% in assay [20]; 39.39% in [21]. Also, the figures for the Activity in assay [22], in assay [23] and in [24] were 35.2%, 36.84% and 27.96%, respectively.
On to `Cc1ccc2occ(CSC(=S)N3CCCCC3)c(=O)c2c1`, for which the IC50 was 1.7 µM in [1]; > 25 µM in assay [4]; > 25 µM in assay [5]; 5.1 µM in [9]; 0.9 µM in assay [11]; 0.8 µM in assay [15].
With `COc1ccc2c(=O)c(CSC(=S)N3CCCCC3)coc2c1`, the half-maximal inhibitory concentration (IC50) is 0.93 µM in assay [1]; 3.5 µM in assay [4]; 6.7 µM in assay [5]; 4.7 µM in assay [9]; 4.3 µM in assay [11]; > 40 µM in assay [15].
Turning to `O=c1c(CSC(=S)N2CCN(c3ccccc3)CC2)coc2ccccc12`, the IC50 in assay [1] is 9.7 µM; in [4], 7.1 µM; in assay [5], 5.2 µM; in assay [9], 2.9 µM; in [11], 16.7 µM; in [15], > 30 µM.
Consider `Cc1ccc2occ(CSC(=S)N(C(C)C)C(C)C)c(=O)c2c1`, for which the IC50 in assay [1] was 0.24 µM; in assay [4], 1.4 µM; in [5], > 25 µM; in assay [9] it was 6.3 µM; in assay [11] it was 0.7 µM; in assay [15], 6.6 µM.
In the case of `CC(C)N(C(=S)SCc1cc(=O)c2cc(Cl)ccc2o1)C(C)C`, the IC50 in assay [1] was > 25 µM; in [4], > 30 µM; in [5], > 25 µM; in [9], > 30 µM; in assay [11], 22.7 µM; in [15], > 25 µM.
`COc1ccc2c(=O)cc(CSC(=S)N3CCOCC3)oc2c1`: the concentration for half-maximal inhibition (IC50) is 3.4 µM in assay [1]; > 25 µM in [4]; 3.1 µM in assay [5]; 11 µM in assay [9]; 3 µM in assay [11]; > 25 µM in assay [15].
On to `Cc1ccc2occ(CSC(=S)N3CCOCC3)c(=O)c2c1`, for which the concentration for half-maximal inhibition (IC50) in assay [1] is 5.5 µM; in [4] it was 6.1 µM; in assay [5] it was 3.8 µM; in assay [9] it was 14.3 µM; in assay [11] it was 4 µM; in [15], 20.7 µM.
On to `CN(C(=S)SCc1coc2ccccc2c1=O)c1ccccc1`, for which the IC50 in assay [1], in assay [4], in assay [5], in assay [9], in [11] and in [15] was > 25 µM in each case.
For the molecule `O=c1c(Cl)c(CSC(=S)N2CCCC2)oc2ccccc12`, the IC50 was 1.8 µM in assay [1]; 0.7 µM in assay [4]; 1.4 µM in [5]; 1.9 µM in assay [9]; 0.6 µM in assay [11]; 2.3 µM in assay [15].
On to `O=c1cc(CSC(=S)N2CCCCC2)oc2ccc(Cl)cc12`, for which the IC50 in assay [1] is 3 µM; in [4], > 25 µM; in [5], 2.5 µM; in assay [9], 13.8 µM; in assay [11], 1.6 µM; in assay [15], > 25 µM.
`CCOC(=O)c1cc(=O)c2cc(CSC(=S)N3CCCCC3)ccc2o1`: the IC50 is 2.9 µM in assay [1]; 5.8 µM in [4]; > 25 µM in assay [5]; 16.9 µM in assay [9]; 3.4 µM in [11]; 21.9 µM in assay [15].
